Data: ChEMBL document CHEMBL1149473, “Anti-AIDS agents 69. Moronic acid and other triterpene derivatives as novel potent anti-HIV agents” (J Med Chem, 2006)
The source made the active and inactive calls. The rule behind the calls is not given here.

Tests used:
[1] = system: MT4; experiment: Antiviral activity against HIV1 NL4-3 in MT4 cells; format: functional, cell-based; settings: for EC50: Homo sapiens, NL4-3, MT4
Summary of the method: (§1)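 MT4 cells were infected with HIV-1 at MOI 0.01 using the strain named in the line. NL4-3 is a T-cell adapted X4 wild-type virus. PI-R is M46I/L63P/V82T/I84V, resistant to multiple protease inhibitors. Supernatants were collected on day 4 postinfection for p24 ELISA. EC50 = concentration inhibiting replication by 50%.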

[2] = system: MT4; experiment: Cytotoxicity against human MT4 cells; format: functional, cell-based
Summary of the method: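 Cytotoxicity was measured in MT4 cells and given as IC50, the concentration decreasing viable cell number by 50%.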

[3] = Therapeutic index, IC50 for MT-4/EC50 for HIV1 NL4-3; settings: human, MT-4 cells
[4] = Cytotoxicity against COS-TZM fused cells; format: functional, cell-based
Summary of the method: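 Cytotoxicity was determined as IC50 in a one-day assay, matching the fusion assay duration. The highest concentration tested was 10 µg/mL.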

[5] = Inhibition of membrane fusion between HIV1 NL4-3 envelope gene expressing COS cells and TZM cells; format: functional, cell-based
Summary of the method: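 COS cells were electroporated with pSRHS carrying the HIV-1 NL4-3 envelope genes (2 µg per 10⁶ cells, 950 µF, 150 V) and cultured 1 day. They were then mixed with TZM cells (10⁴ COS : 10 × 10⁴ TZM) with compound at various concentrations, 37 °C, 24 h. Luciferase read-out. EC50 = 50% inhibition of envelope-mediated fusion.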

[6] = system: H9; experiment: Cytotoxicity against human H9 lymphocytes; format: functional, cell-based
Summary of the method: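 Mock-infected H9 cells were treated in parallel with the antiviral plates under identical conditions, without virus, and were read by XTT on day 6. IC50 = concentration toxic to 50% of mock-infected cells.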

[7] = system: H9; experiment: Antiviral activity against HIV1 3B in H9 lymphocytes; format: functional, cell-based; settings: for EC50: Homo sapiens
Summary of the method: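 HIV-1 IIIB isolate (125 TCID50) added to H9 cells at 3 × 10⁵ cells/mL in RPMI 1640 with 10% fetal calf serum and L-glutamine, 37 °C, 5% CO2. Media replaced on days 1 and 4 postinfection. Supernatant p24 antigen capture on day 6. EC50 = concentration suppressing replication by 50%. AZT run as positive control each experiment.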

[8] = Therapeutic index, IC50 for H9/EC50 for HIV 3B; format: cell-based; settings: human, H9 cells; read-out: Ratio IC50/EC50
Summary of the method: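 Therapeutic index is IC50 divided by EC50. IC50 is the XTT toxicity in mock-infected H9 cells. EC50 is the 50% suppression of p24 in HIV-1 IIIB-infected H9 cells at day 6.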

[9] = system: MT4; experiment: Antiviral activity against HIV1 PI-R replication in human MT4 cells; format: functional, cell-based; summary of the method: as §1
[10] = system: MT4; experiment: Antiviral activity against HIV1 FHR2 replication in MT4 cells; format: functional, cell-based; settings: Homo sapiens; summary of the method: as §1
[11] = system: MT4; experiment: Antiviral activity against HIV1 NL4-3 replication in human MT4 cells; format: functional, cell-based; settings: NL4-3, MT4; summary of the method: as §1
[12] = system: MT4; experiment: Antiviral activity against HIV1 FHR2 replication in MT4 cells at 5 uM; format: functional, cell-based
[13] = system: MT4; experiment: Cytotoxicity against human MT4 cells at 5 uM; format: functional, cell-based

Row | SMILES | EC50 [1] | IC50 [2] | selectivity ratio [3] | IC50 [4] | EC50 [5] | IC50 [6] | EC50 [7] | selectivity ratio [8] | EC50 [9] | EC50 [10] | EC50 [11] | Activity [1] | Activity [7] | Activity [12] | IC50 [13]
1 | CC1(C)C=C2[C@H]3CC[C@@H]4[C@@]5(C)CC[C@H](OC(=O)CC(C)(C)C(=O)O)C(C)(C)[C@@H]5CC[C@@]4(C)[C@]3(C)CC[C@@]2(C(=O)NCCCCCCCCCCC(=O)O)CC1 | 110 nM | 19500 nM | 177 | > 13000 nM | 5210 nM | 24000 nM | 7 nM | 3400 |  |  |  |  |  |  | 
2 | C=C(C)[C@@H]1CC[C@]2(C(=O)NCCCCCCCC(=O)N[C@@H](CC(C)C)[C@H](O)CC(=O)O)CC[C@]3(C)[C@H](CC[C@@H]4[C@@]5(C)CC[C@H](O)C(C)(C)[C@@H]5CC[C@]43C)[C@@H]12 |  |  |  | > 13200 nM | 8.6 nM |  |  |  |  |  |  |  |  |  | 
3 | CC(C)C[C@H](NC(=O)[C@]12CCC(C)(C)C=C1[C@H]1CC[C@@H]3[C@@]4(C)CC[C@H](OC(=O)CC(C)(C)C(=O)O)C(C)(C)[C@@H]4CC[C@@]3(C)[C@]1(C)CC2)C(=O)O | 8.5 nM | 22500 nM | 2650 | > 14300 nM | 3580 nM | > 42700 nM | 15.6 nM | > 2740 | 21 nM | 130 nM | 8.5 nM |  |  |  | 
4 | C=C(C)[C@@H]1CC[C@]2(C(=O)NCCCCCCCCCCC(=O)O)CC[C@]3(C)[C@H](CC[C@@H]4[C@@]5(C)CC[C@H](OC(=O)CC(C)(C)C(=O)O)C(C)(C)[C@@H]5CC[C@]43C)[C@@H]12 | 7 nM | 11000 nM | 1570 |  |  |  |  |  |  |  |  |  |  |  | 
5 | Cc1cn([C@H]2C[C@H](N=[N+]=[N-])[C@@H](CO)O2)c(=O)[nH]c1=O [ZIDOVUDINE] |  | > 37500 nM |  |  |  |  |  |  | 19 nM | 19 nM | 13 nM |  |  |  | 
6 | CC(C)(CC(=O)O)CC(=O)O[C@H]1CC[C@]2(C)[C@H]3CC=C4[C@@H]5CC(C)(C)CC[C@]5(C(=O)O)CC[C@@]4(C)[C@]3(C)CC[C@H]2C1(C)C |  |  |  |  |  |  |  |  |  |  |  | inactive | inactive |  | 
7 | C=C(C)[C@@H]1CC[C@]2(C(=O)N[C@@H](CC(C)C)C(=O)O)CC[C@]3(C)[C@H](CC[C@@H]4[C@@]5(C)CC[C@H](OC(=O)CC(C)(C)C(=O)O)C(C)(C)[C@@H]5CC[C@]43C)[C@@H]12 | 10 nM | 12200 nM | > 1220 |  |  |  |  |  | 6 nM | 50 nM | 10 nM |  |  |  | 
8 | CC1(C)CC[C@]2(C(=O)O)CC[C@]3(C)C(=CC[C@@H]4[C@@]5(C)CC[C@H](OC(=O)CC(C)(C)C(=O)O)C(C)(C)[C@@H]5CC[C@]43C)[C@@H]2C1 | 8300 nM | 20200 nM | 2.4 |  |  | > 42700 nM | 320 nM | > 133 |  |  |  |  |  |  | 
9 | CC(C)C[C@H](NC(=O)[C@@]1(C)CC[C@]2(C)CC[C@]3(C)C(=CC(=O)[C@@H]4[C@@]5(C)CC[C@H](OC(=O)CC(C)(C)C(=O)O)C(C)(C)[C@@H]5CC[C@]43C)[C@@H]2C1)C(=O)O |  |  |  |  |  |  |  |  |  |  |  | inactive | inactive |  | 
10 | CC(C)(CC(=O)O[C@H]1CC[C@]2(C)[C@H]3C(=O)C=C4[C@@H]5C[C@@](C)(C(=O)O)CC[C@]5(C)CC[C@@]4(C)[C@]3(C)CC[C@H]2C1(C)C)C(=O)O |  |  |  |  |  |  |  |  |  |  |  | inactive | inactive |  | 
11 | C[C@H]1[C@H](C)CC[C@]2(C(=O)O)CC[C@]3(C)C(=CC[C@@H]4[C@@]5(C)CC[C@H](OC(=O)CC(C)(C)C(=O)O)C(C)(C)[C@@H]5CC[C@]43C)[C@H]12 | 8300 nM | 21000 nM | 2.5 |  |  | 28500 nM | 79 nM | 360 |  |  |  |  |  |  | 
12 | C=C(C)[C@@H]1CC[C@]2(C)CC[C@]3(C)[C@H](CC[C@@H]4[C@@]5(C)CC[C@H](OC(=O)CC(C)(C)C(=O)O)C(C)(C)[C@@H]5CC[C@]43C)[C@@H]12 | 21600 nM | > 36100 nM | > 1.7 |  |  | > 45100 nM | 2600 nM | > 17.2 |  |  |  |  |  |  | 
13 | C=C(C)[C@@H]1CC[C@]2(C(=O)O)CC[C@]3(C)[C@H](CC[C@@H]4[C@@]5(C)CC[C@H](OC(=O)CC(C)(C)C(=O)O)C(C)(C)[C@@H]5CC[C@]43C)[C@@H]12 [BEVIRIMAT] | 96 nM |  | > 52 | > 17100 nM | > 17100 nM | > 42800 nM | 7 nM | > 6250 | 430 nM |  | 96 nM |  |  | inactive | > 5000 nM
14 | CC(C)C[C@@H](CO)NC(=O)[C@]12CCC(C)(C)C=C1[C@H]1CC[C@@H]3[C@@]4(C)CC[C@H](OC(=O)CC(C)(C)C(=O)O)C(C)(C)[C@@H]4CC[C@@]3(C)[C@]1(C)CC2 | 45 nM | 23500 nM | 522 | > 14600 nM | 5850 nM | > 42700 nM | 17 nM | > 2500 | 88 nM | 2780 nM | 45 nM |  |  |  | 
15 | C[C@H]1[C@H](C)CC[C@]2(C(=O)O)CC[C@]3(C)C(=CC[C@@H]4[C@@]5(C)CC[C@H](OC(=O)CC(C)(C)CC(=O)O)C(C)(C)[C@@H]5CC[C@]43C)[C@H]12 |  |  |  |  |  | 28500 nM | 680 nM | 42 |  |  |  | inactive |  |  | 
16 | CC1(C)C=C2[C@H]3CC[C@@H]4[C@@]5(C)CC[C@H](OC(=O)C(C)(C)CC(=O)O)C(C)(C)[C@@H]5CC[C@@]4(C)[C@]3(C)CC[C@@]2(C(=O)NCCCCCCCCCCC(=O)O)CC1 |  |  |  |  |  | > 32600 nM | 9300 nM | > 3.5 |  |  |  | inactive |  |  | 
